Data published in ChEMBL document CHEMBL1949657, “Chemical modification of the multitarget neuroprotective compound fisetin” (J Med Chem, 2012).
Activity calls are given as the source filed them.

Experiments:
HT-22 [1] = assay: Induction of Nrf2 expression in mouse HT22 cells from 1 to 4 hrs by immunoblotting; type: functional, cell-based
Summary of the method: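 Nuclear extracts taken from untreated and derivative-treated cells at 1, 2 and 4 h. Equal protein run on 10% SDS-PAGE, blotted to nitrocellulose (Ponceau-S loading check). Probed with anti-Nrf2 (1/1000) and anti-β-actin, HRP secondary, chemiluminescence. Tested twice; positives tested a third time.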

HT-22 [2] = assay: Neuroprotective activity in mouse HT22 cells assessed as reduction in IAA-induced ischemia after 24 hrs by MTT assay; type: functional, cell-based
Summary of the method: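 HT22 cells seeded at 5×10^3/well. Next day switched to DMEM + 7.5% DFCS with 20 μM IAA ± derivative doses for 2 h, then IAA-free medium with derivative for 20 h. MTT 2.5 μg/ml for 4 h at 37 °C, solubilised in DMF/SDS pH 4.7, A570 read. Controls for compound toxicity and assay interference. EC50 from dose series; tested twice, third time if EC50 < 1 μM.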

[3] = Antioxidant activity against ABTS radical assessed as trolox equivalent after 4 mins by TEAC assay; type: functional
Summary of the method: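 ABTS radical cation formed overnight with potassium persulfate and diluted to OD ~0.7 at 734 nm, then mixed with derivative in ethanol. Loss of A734 followed over 4 min. TEAC = slope of % absorbance inhibition vs concentration divided by the slope for Trolox.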

HT-22 [4] = assay: Neuroprotective activity against glutamate-induced GSH loss in mouse HT22 cells assessed as intracellular GSH level at 1 to 10 uM after 24 hrs; type: functional, cell-based
Summary of the method: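 HT22 cells given derivatives (1–10 μM) with 5 mM glutamate. After 24 h, cell extracts analysed for total intracellular GSH by chemical assay. Fisetin 10 μM as positive control. Tested twice; positives tested a third time.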

PC-12 = assay: Neurotrophic activity in rat PC12 cells assessed as neurite outgrowth at 1 to 10 uM after 24 hrs; type: functional, cell-based
Summary of the method: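 PC12 cells in N2 medium given derivatives (1–10 μM) for 24 h, fisetin 10 μM as positive control. 100 cells counted in each of three fields. A cell scored positive with ≥1 neurite longer than one cell-body diameter. Tested twice; positives tested a third time.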

N9 = assay: Antiinflammatory activity in mouse N9 cells assessed as reduction of LPS-induced microglial activation at 1 to 10 uM measured as nitrite level after 24 hrs by Griess reagent-based assay; type: functional; parameters: scale not given: the % may be the effect or the level left
Summary of the method: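 N9 microglia in DME with 7.5% DFCS, given 10 μg/ml LPS alone or with derivatives (1–10 μM) for 24 h. Medium spun to remove floating cells, then nitrite measured with Griess reagent, 10 min at room temperature, absorbance 550 nm. Fisetin 10 μM as positive control. Tested twice; positives tested a third time.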

HT-22 [5] = assay: Ratio of fisetin EC50 to compound EC50 for neuroprotectivie activity in mouse HT22 cells; type: functional
Oryctolagus cuniculus = assay: Neuroprotective activity in New Zealand white rabbit small clot embolism model assessed as reduction in stroke-induced behavioural deficits at 50 mg/kg, iv administered 5 mins post-embolization measured after 24 hrs; type: functional, organism-based; parameters: dose 50 mg/kg, route intravenous
[6] = Mus musculus, HT-22, 24 h, read-out: EC50

For `CN(C)c1ccc(-c2oc3c(ccc4ccccc43)c(=O)c2O)cc1`, the Activity (HT-22 [1]) was “inactive”, the EC50 (HT-22 [2]; [6]) was 40 nM and the Activity [3] was 0.93 equiv. For the same compound, the Activity (HT-22 [4]) was “Active”, the Activity (PC-12) was “inactive” and the Activity (N9) was 0%.
In the case of `COc1ccc(-c2oc3cc(C)c(C)cc3c(=O)c2O)cc1O`, the EC50 (HT-22 [2]; [6]) is reported as 20 nM, the Activity [3] is reported as 1.74 equiv and the “Ratio EC50” value (HT-22 [5]) is reported as 10. For the same compound, the Activity (HT-22 [4]) was “inactive”, the Activity (PC-12) was “inactive” and the Activity (N9) was 72%.
In the case of `Cc1cc2oc(-c3ccc(N4CCCC4)cc3)c(O)c(=O)c2cc1C`, the Activity (HT-22 [1]) is reported as “inactive”, the EC50 (HT-22 [2]; [6]) is reported as 90 nM and the Activity [3] is reported as 2.4 equiv. For the same compound, the Activity (HT-22 [4]) was “Active”, the Activity (PC-12) was “Active” and the Activity (N9) was 0%.
In the case of `COc1ccc(/C=C/C(=O)c2cc(C)c(C)cc2O)cc1OCc1ccccc1`, the Activity (HT-22 [1]) is reported as “Active”, the EC50 (HT-22 [2]; ht-22) is reported as “Not Active” and the Activity [3] is reported as 0.12 equiv. The Activity (HT-22 [4]) was “Active”, the Activity (PC-12) was “Active” and the Activity (N9) was 70%.
For `Cc1cc2oc(-c3ccc(N(C)C)cc3)c(O)c(=O)c2cc1C`, the Activity (HT-22 [1]) was “inactive”, the EC50 (HT-22 [2]; [6]) was 20 nM and the Activity [3] was 3 equiv. For the same compound, the Activity (HT-22 [4]) was “Active”, the Activity (PC-12) was “inactive” and the Activity (N9) was 11%.
For `Oc1ccc(-c2cc(OC3CCCC3)c3ccccc3n2)cc1O` [CMS-121], the Activity (HT-22 [1]) was “inactive”, the EC50 (HT-22 [2]; [6]) was 7 nM and the Activity [3] was 0.4 equiv. The Activity (HT-22 [4]) was “Active”, the Activity (PC-12) was “Active” and the Activity (N9) was 82%.
With `COc1cc(-c2oc3cc(C)c(C)cc3c(=O)c2O)ccc1O` the EC50 (HT-22 [2]; [6]) was 40 nM, the Activity [3] was 1.89 equiv and the “Ratio EC50” value (HT-22 [5]) was 10. For the same compound, the Activity (HT-22 [4]) was “inactive”, the Activity (PC-12) was “inactive” and the Activity (N9) was 77%.
With `COc1cc(-c2ccc(O)c(O)c2)nc2ccccc12` the Activity (HT-22 [1]) was “inactive”, the EC50 (HT-22 [2]; [6]) was 40 nM and the Activity [3] was 0.36 equiv. The “Ratio EC50” value (HT-22 [5]) was 75, the Activity (HT-22 [4]) was “Active” and the Activity (PC-12) was “inactive”. For the same compound, the Activity (N9) was 85%.
With `COc1cc(-c2cc(=O)c3cc(C)c(C)cc3o2)ccc1O` the EC50 (HT-22 [2]; [6]) was 30 nM, the Activity [3] was 0.12 equiv and the “Ratio EC50” value (HT-22 [5]) was 10. The Activity (HT-22 [4]) was “inactive”, the Activity (PC-12) was “inactive” and the Activity (N9) was 41%.
In the case of `O=c1c(O)c(-c2ccc(O)c(O)c2)oc2cc(O)ccc12` [FISETIN], the Activity (HT-22 [1]) is reported as “Active”, the EC50 (HT-22 [2]; [6]) is reported as 3000 nM and the Activity [3] is reported as 3 equiv. For the same compound, the EC50 (Oryctolagus cuniculus) was 2000 nM, the Activity (HT-22 [4]) was “Active” and the Activity (PC-12) was “Active”. The Activity (N9) was 80%.
In the case of `O=c1c(O)c(-c2ccc(O)c(O)c2)oc2ccccc12`, the Activity (HT-22 [1]) is reported as “Active”, the EC50 (HT-22 [2]; [6]) is reported as 500 nM and the Activity [3] is reported as 2 equiv. For the same compound, the “Ratio EC50” value (HT-22 [5]) was 6, the Activity (HT-22 [4]) was “Active” and the Activity (PC-12) was “Active”. For the same compound, the Activity (N9) was 80%.
In the case of `Cc1cc(O)c(C(=O)/C=C/c2ccc(O)c(O)c2)cc1C`, the Activity (HT-22 [1]) is reported as “Active”, the EC50 (HT-22 [2]; [6]) is reported as 50 nM and the Activity [3] is reported as 2.7 equiv. The Activity (HT-22 [4]) was “Active”, the Activity (PC-12) was “Active” and the Activity (N9) was 94%.
With `O=C(/C=C/c1ccc(O)c(O)c1)c1ccc2ccccc2c1O` the Activity (HT-22 [1]) was “Active”, the EC50 (HT-22 [2]; [6]) was 80 nM and the Activity [3] was 2.8 equiv. The Activity (HT-22 [4]) was “Active”, the Activity (PC-12) was “Active” and the Activity (N9) was 75%.
For `O=c1c(O)c(-c2ccc(N3CCCC3)c(O)c2)oc2c1ccc1ccccc12`, the Activity (HT-22 [1]) was “inactive”, the EC50 (HT-22 [2]; [6]) was 5 nM and the Activity [3] was 2.1 equiv. For the same compound, the “Ratio EC50” value (HT-22 [5]) was 600, the Activity (HT-22 [4]) was “Active” and the Activity (PC-12) was “Active”. It also gave an Activity (N9) of 50%.
